Results as given in the EternaBench riboswitch data.

Tested on: MS2 coat protein
Assay: apparent Kd, MS2 coat protein; higher = weaker binding; RNA-MaP array; theophylline 2 mM where present
Outline: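 Stalled E. coli RNA polymerase transcribed the designs on Illumina sequencing-chip clusters. SNAP-549-labelled MS2 coat protein was titrated from 0.7 or 1.5 nM, doubling to 3 µM, without and then with constant ligand, in 100 mM Tris-HCl pH 7.5, 80 mM KCl, 4 mM MgCl2, BSA, DTT, yeast tRNA and Tween-20. Per-cluster binding curves were fitted to green signal normalised to red-channel RNA signal and control-cluster median Fmax. The apparent Kd is the median of the filtered fits.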

[1] = designed as: OFF switch for theophylline, no ligand
[2] = ligand present: theophylline, designed as: OFF switch for theophylline

Sequence	apparent Kd (designed as: ON switch for theophylline, no ligand) [nM]	apparent Kd (ligand present: theophylline, designed as: ON switch for theophylline) [nM]	apparent Kd [1] [nM]	apparent Kd [2] [nM]
GAUACCAUGAUCCUCCUGGUAUCGGCUGAUACCAGCCAGCUGACUGGCCCUUGGCAGCAGCAUACAUGAGGAUCACCCAUGUUAA	88.3	267	–	–
GAGCUGAUGUAGAAAUUUUAUUUAUGAGAUACCAGUACAGAAAUGUACCCUUGGCAGCUCAAUUUUACAUGAGGAUCACCCAUGU	–	–	12.1	13.4
ACCUACACGGAAACGUGUAGAAGUAAUGAUACCAGCAUGGAAACAUGCCCUUGGCAGCGUUACAUGAGGAUCACCCAUGUAUGUU	–	–	14.8	32.4
UGACAUUGCUCAGAUACCAGACGUGAGGAUCACCCACGUGCCAACAUGAGGAUCACCCAUGUCCCUUGGCAGCUGAGCAAUGUCU	–	–	15.7	183
